Experimental data pooled from the literature.
Each line is one published result; the experiments were not run side by side.
Target: Dual specificity tyrosine-phosphorylation-regulated kinase 1B (DYRK1B, Homo sapiens, UniProt Q9Y463)

With `CCC(=N\O)/C(C)=C/c1ccc(F)cc1` the remaining binding was 57% (cell-free assay, competition with immobilised ligand; 1 µM).
`O=C(CSc1nc2nccnc2c(=O)n1CCc1ccccc1)Nc1nccs1` gave an inhibition of -3% (enzyme activity, inhibitor; 10 µM).
`Cn1cnc(Br)c1C1=CN(c2ncnc3[nH]cnc23)CCS1` gave an inhibition of 100% (enzyme activity, inhibitor, radiometric; 2 µM).
For `COc1cccc(CCNc2nc3cc(C(=O)O)ccc3c3cncnc23)c1`, the remaining activity was 112% (enzyme activity, inhibitor, radiometric; 1 µM).
`O=C(NCCCC1CCCCC1)c1ccc(CNC(=O)c2cnn(-c3ccccc3)c2C(F)(F)F)cc1` gave a remaining binding of 100% (cell-free assay, competition with immobilised ligand; 0.1 µM).
With `Cn1cncc1C1=CN(c2ncnc3[nH]cnc23)CCS1` the inhibition was 22.7% (enzyme activity, inhibitor, radiometric; 50 nM).
For `O=C(O)c1ccc2c(c1)nc(Nc1ccccc1)c1ncncc12`, the remaining activity was 62% (enzyme activity, inhibitor, radiometric; 1 µM).
The remaining binding of `C[C@@H](c1cccc(C#N)c1)n1cc(Cl)cc(C(N)=O)c1=N` is reported as 37% (cell-free assay, competition with immobilised ligand; 1 µM).
With `Cc1ccc(NC(=O)c2ccc(C)c(C(F)(F)F)c2)cc1C#Cc1nn(C2CCC(O)CC2)c2ncnc(N)c12` (stereo not drawn) the remaining signal was 92% (cell-free assay; 10 µM).
`COc1cccc(CCNc2nc3cc(C(=O)O)ccc3c3cnccc23)c1` gave a remaining activity of 123% (enzyme activity, inhibitor, radiometric; 1 µM).
With `COc1cc2ncnc(Nc3ccc(Oc4ccccc4)c(C)c3C)c2cc1OC` the inhibition was 1% (enzyme activity, inhibitor; 1 µM).
With `O=C(O)c1ccc2c(c1)nc(Nc1ccc3ccccc3c1)c1ncncc12` the remaining activity was 41% (enzyme activity, inhibitor, radiometric; 1 µM).
For `O=C(N1CCS(=O)(=O)CC1)N1C[C@H](c2ccc(OC(F)(F)F)cc2)C[C@H](c2nc(C3CC3)no2)C1`, the remaining binding was 93% (cell-free assay, competition with immobilised ligand; 1 µM).
With `O=C(O)c1ccc2c(c1)nc(NCCc1cccc(Cl)c1)c1ncncc12` the remaining activity was 114% (enzyme activity, inhibitor, radiometric; 1 µM).
The remaining activity of `Cc1sc(C(=O)NC2COC2)cc1-n1cc(NC(=O)Nc2c(F)cccc2Cl)cn1` is reported as 105% (enzyme activity, inhibitor; 10 µM).
